Reference: ChEMBL document CHEMBL4130539, “Novel ureidopropanamide based N-formyl peptide receptor 2 (FPR2) agonists with potential application for central nervous system disorders characterized by neuroinflammation” (Eur J Med Chem, 2017)
pEC50: −log10 of the molar value. The source made the active and inactive calls. The calls are words filed in the database; no cut-off is given here.

What was measured:
[1] = Metabolic stability in rat liver microsomes assessed as parent compound remaining at 10 uM preincubated for 10 mins followed by NADPH addition measured after 30 mins by liquid chromatographic method; assay type: ADME, microsome; details: 0.5 h
[2] = molecular target: T1, N-formyl peptide receptor 2 (Homo sapiens) (UniProt P25090); assay: Agonist activity at human FPR2 expressed in human HL60 cells assessed as induction of calcium mobilization measured every 5 secs for 240 secs by Fluo-4-AM dye based fluorometric method relative to WKYMVM; assay type: functional, cell-based
T1 sequence (whole entry): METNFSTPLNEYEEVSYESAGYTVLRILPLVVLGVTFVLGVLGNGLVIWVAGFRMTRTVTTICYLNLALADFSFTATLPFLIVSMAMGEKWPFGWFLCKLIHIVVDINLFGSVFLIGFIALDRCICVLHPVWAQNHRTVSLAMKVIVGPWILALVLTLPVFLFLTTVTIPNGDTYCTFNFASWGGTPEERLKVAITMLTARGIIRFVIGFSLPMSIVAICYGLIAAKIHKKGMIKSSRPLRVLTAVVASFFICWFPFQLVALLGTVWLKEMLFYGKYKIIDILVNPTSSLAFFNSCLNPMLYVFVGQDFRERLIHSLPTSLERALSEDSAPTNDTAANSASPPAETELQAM

[3] = Half life in rat liver microsomes at 10 uM preincubated for 10 mins followed by NADPH addition by liquid chromatographic method; assay type: ADME, microsome
[4] = Intrinsic clearance in rat liver microsomes at 10 uM preincubated for 10 mins followed by NADPH addition by liquid chromatographic method; assay type: ADME, microsome
[5] = molecular target: T2, N-formyl peptide receptor 2 (Homo sapiens, UniProt P25090); assay: Agonist activity at FPR2 in human neutrophils assessed as induction of calcium mobilization measured every 5 secs for 240 secs by Fluo-4-AM dye based fluorometric method; assay type: functional; details: read-out: EC50
T2 sequence (P25090 whole entry): T1 sequence (whole entry)

[6] = molecular target: T2, N-formyl peptide receptor 2; assay: Agonist activity at human FPR2 expressed in human HL60 cells assessed as induction of calcium mobilization measured every 5 secs for 240 secs by Fluo-4-AM dye based fluorometric method; assay type: functional, cell-based; details: read-out: EC50
[7] = molecular target: T3, fMet-Leu-Phe receptor (Homo sapiens) (UniProt P21462); assay: Agonist activity at human FPR1 expressed in human HL60 cells assessed as induction of calcium mobilization measured every 5 secs for 240 secs by Fluo-4-AM dye based fluorometric method relative to fMLF; assay type: functional, cell-based
T3 sequence (whole entry): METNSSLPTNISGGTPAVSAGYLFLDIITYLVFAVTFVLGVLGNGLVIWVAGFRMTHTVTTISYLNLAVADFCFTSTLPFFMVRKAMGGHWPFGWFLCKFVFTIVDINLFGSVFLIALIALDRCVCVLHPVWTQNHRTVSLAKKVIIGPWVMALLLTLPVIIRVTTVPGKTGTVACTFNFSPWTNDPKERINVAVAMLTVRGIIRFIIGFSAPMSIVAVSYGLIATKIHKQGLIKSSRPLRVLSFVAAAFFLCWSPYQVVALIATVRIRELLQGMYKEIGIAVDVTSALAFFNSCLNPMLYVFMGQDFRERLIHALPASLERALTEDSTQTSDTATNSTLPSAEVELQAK

[8] = molecular target: T1, N-formyl peptide receptor 2 (Homo sapiens); assay: Agonist activity at FPR2 in human neutrophils assessed as induction of calcium mobilization measured every 5 secs for 240 secs by Fluo-4-AM dye based fluorometric method relative to fMLF
fMet-Leu-Phe receptor = molecular target: T4, fMet-Leu-Phe receptor (Homo sapiens, UniProt P21462); assay: Agonist activity at human FPR1 expressed in human HL60 cells assessed as induction of calcium mobilization measured every 5 secs for 240 secs by Fluo-4-AM dye based fluorometric method; assay type: functional, cell-based; details: read-out: EC50
T4 sequence (P21462 whole entry): T3 sequence (whole entry)

Microglia [9] = assay: Anti-inflammatory activity in Sprague-Dawley rat primary microglia cells assessed as inhibition of LPS-induced IL-1beta level up to 10 uM pretreated for 1 hr followed by LPS stimulation for 24 hrs by ELISA; assay type: functional, cell-based
Summary of the method: (§1)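 Primary microglia from cortices of 1–2-day-old Sprague-Dawley rats, shaken off mixed cultures at day 9 in vitro, >95% Iba-1/CD11b-positive, used 2 days after plating. Agonist added 1 h before LPS (E. coli 0111:B4, 100 ng/ml) for 24 h; WRW4 given 30 min before agonist where stated. Medium NO by Griess reaction (540 nm); TNF-α and IL-1β by ELISA. Data as % of vehicle-treated control.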

Microglia [10] = assay: Proinflammatory activity in Sprague-Dawley rat primary microglia cells assessed as induction of NO level up to 10 uM after 24 hrs by Griess reagent based assay; assay type: cell-based
Summary of the method: (§2)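 Rat primary cortical microglia (Sprague-Dawley pups, 1–2 days old, >95% Iba-1/CD11b-positive) given agonist without LPS for 24 h; WRW4 added 30 min before agonist where indicated. Supernatant NO measured with Griess reagent (540 nm, 10 min room temperature); TNF-α and IL-1β by ELISA. Values normalized to vehicle-treated cells (100%).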

Microglia [11] = assay: Anti-inflammatory activity in Sprague-Dawley rat primary microglia cells assessed as inhibition of LPS-induced TNFalpha level up to 10 uM pretreated for 1 hr followed by LPS stimulation for 24 hrs by ELISA; assay type: functional, cell-based; summary of the method: as §1
Microglia [12] = assay: Anti-inflammatory activity in Sprague-Dawley rat primary microglia cells assessed as inhibition of LPS-induced IL-1beta level up to 10 uM pretreated for 1 hr followed by LPS stimulation for 24 hrs in presence of FPR2 antagonist WRW4 by ELISA; assay type: functional, cell-based; summary of the method: as §1
Microglia [13] = assay: Proinflammatory activity in Sprague-Dawley rat primary microglia cells assessed as induction of TNFalpha level up to 10 uM after 24 hrs in presence of FPR2 antagonist WRW4 by ELISA; assay type: cell-based; summary of the method: as §2
Microglia [14] = assay: Cytotoxicity against Sprague-Dawley rat primary microglia cells assessed as cell death at 50 uM after 24 hrs by LDH assay; assay type: cell-based
Microglia [15] = assay: Cytoprotection against LPS-induced cell death in Sprague-Dawley rat primary microglia cells at 1 to 5 uM pretreated for 1 hr followed by LPS stimulation for 24 hrs by LDH assay; assay type: functional, cell-based
Microglia [16] = assay: Cytotoxicity against Sprague-Dawley rat primary microglia cells assessed as reduction in cell viability at 50 uM after 24 hrs by MTT assay; assay type: cell-based
Microglia [17] = assay: Cytotoxicity against Sprague-Dawley rat primary microglia cells assessed as reduction in cell viability at 0.5 to 10 uM after 24 hrs by MTT assay; assay type: cell-based
Microglia [18] = assay: Cytotoxicity against Sprague-Dawley rat primary microglia cells assessed as cell death at 0.5 to 10 uM after 24 hrs by LDH assay; assay type: cell-based
[19] = Efflux ratio of apparent permeability in hCMEC/D3 cells at 5 to 10 uM after 2 hrs by UV-spectroscopic method; assay type: ADME, cell-based; details: human, hcmec/d3, 2 h
Microglia [20] = assay: Proinflammatory activity in Sprague-Dawley rat primary microglia cells assessed as induction of NO level up to 10 uM after 24 hrs in presence of FPR2 antagonist WRW4 by Griess reagent based assay; assay type: cell-based; summary of the method: as §2
Microglia [21] = assay: Anti-inflammatory activity in Sprague-Dawley rat primary microglia cells assessed as inhibition of LPS-induced TNFalpha level up to 10 uM pretreated for 1 hr followed by LPS stimulation for 24 hrs in presence of FPR2 antagonist WRW4 by ELISA; assay type: functional, cell-based; summary of the method: as §1
Microglia [22] = assay: Proinflammatory activity in Sprague-Dawley rat primary microglia cells assessed as induction of IL-1beta level up to 10 uM after 24 hrs in presence of FPR2 antagonist WRW4 by ELISA; assay type: cell-based; summary of the method: as §2
Microglia [23] = assay: Proinflammatory activity in Sprague-Dawley rat primary microglia cells assessed as induction of TNFalpha level up to 10 uM after 24 hrs by ELISA; assay type: cell-based; summary of the method: as §2
Microglia [24] = assay: Cytoprotection against LPS-induced cell death in Sprague-Dawley rat primary microglia cells at 0.5 to 50 uM pretreated for 1 hr followed by LPS stimulation for 24 hrs by MTT assay; assay type: functional, cell-based
Microglia [25] = assay: Anti-inflammatory activity in Sprague-Dawley rat primary microglia cells assessed as inhibition of LPS-induced NO level up to 10 uM pretreated for 1 hr followed by LPS stimulation for 24 hrs by Griess reagent based assay; assay type: functional, cell-based; summary of the method: as §1
Microglia [26] = assay: Proinflammatory activity in Sprague-Dawley rat primary microglia cells assessed as induction of IL-1beta level up to 10 uM after 24 hrs by ELISA; assay type: cell-based; summary of the method: as §2
Microglia [27] = assay: Anti-inflammatory activity in Sprague-Dawley rat primary microglia cells assessed as inhibition of LPS-induced IL-1beta level at 0.05 to 0.1 uM pretreated for 1 hr followed by LPS stimulation for 24 hrs by ELISA; assay type: functional, cell-based; summary of the method: as §1
Microglia [28] = assay: Anti-inflammatory activity in Sprague-Dawley rat primary microglia cells assessed as inhibition of LPS-induced TNFalpha level at 0.05 to 0.1 uM pretreated for 1 hr followed by LPS stimulation for 24 hrs by ELISA; assay type: functional, cell-based; summary of the method: as §1

SMILES: N#Cc1ccc(C[C@@H](NC(=O)Nc2ccc(F)cc2)C(=O)NCC2(c3ccc(F)c(Cl)c3)CC2)cc1
- Stability [1]: 20%
- Efficacy [2]: 90%
- t1/2 [3]: 47 min
- Microsomal intrinsic clearance (CLint) [4]: 14.7 µL/min/mg
- pEC50 [5]: 5.89
- pEC50 [6]: 6.52
- Efficacy [7]: 55%
- Efficacy [8]: 95%
- pEC50 (fMet-Leu-Phe receptor): 5.27

SMILES: N#Cc1ccc(C[C@H](NC(=O)Nc2ccc(F)cc2)C(=O)NCC2(c3ccc(F)c(Cl)c3)CC2)cc1
- inhibition (Microglia [9]): Active
- Activity (Microglia [10]): Non-Toxic
- Stability [1]: 33%
- inhibition (Microglia [11]): Active
- inhibition (Microglia [12]): inactive
- Efficacy [2]: 80%
- t1/2 [3]: 48 min
- Microsomal intrinsic clearance (CLint) [4]: 14.4 µL/min/mg
- Activity (Microglia [13]): Non-Toxic
- Activity (Microglia [14]): Toxic
- Activity (Microglia [15]): Active
- Activity (Microglia [16]): Toxic
- Activity (Microglia [17]): Non-Toxic
- Activity (Microglia [18]): Non-Toxic
- Ratio [19]: 2.6
- Activity (Microglia [20]): Non-Toxic
- inhibition (Microglia [21]): inactive
- Activity (Microglia [22]): Non-Toxic
- Activity (Microglia [23]): Non-Toxic
- Activity (Microglia [24]): inactive
- inhibition (Microglia [25]): inactive
- pEC50 [5]: 6.72
- pEC50 [6]: 5.41
- Activity (Microglia [26]): Non-Toxic
- inhibition (Microglia [27]): inactive
- Efficacy [7]: 55%
- Efficacy [8]: 130%
- inhibition (Microglia [28]): inactive
- pEC50 (fMet-Leu-Phe receptor): 5.28
